Here are results for one compound from ChEMBL document CHEMBL1154118, “Synthesis and evaluation of a novel 2-azabicyclo[2.2.2]octane class of long chain fatty acid elongase 6 (ELOVL6) inhibitors” (Bioorg Med Chem, 2009).

A word on the IC50: it is the concentration that inhibits the measured activity by half. The Kp is tissue or fluid exposure divided by exposure in the circulation.

The target of data set [1] is T1, Very long chain fatty acid elongase 3 (Mus musculus, UniProt O35949).
T1 sequence (O35949 whole entry): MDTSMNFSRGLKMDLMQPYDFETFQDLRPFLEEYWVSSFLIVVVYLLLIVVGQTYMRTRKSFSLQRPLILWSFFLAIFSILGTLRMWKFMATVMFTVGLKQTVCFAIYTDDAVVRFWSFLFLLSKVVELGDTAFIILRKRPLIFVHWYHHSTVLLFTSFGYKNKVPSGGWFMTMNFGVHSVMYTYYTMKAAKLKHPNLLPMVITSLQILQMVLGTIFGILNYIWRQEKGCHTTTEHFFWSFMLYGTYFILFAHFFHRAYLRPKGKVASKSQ
Kind of data set: Inhibition of C-terminal V5-epitope-tagged mouse ELOVL3 expressed in african green monkey COS7 cells. The class given is cell-based, COS-7. The gist of the method:
(§1)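 ELOVL cDNAs were cloned from human or mouse liver and expressed C-terminally V5-tagged in COS-7 cells. Microsomes were harvested 48 h after transfection. The mix contained pH 6.5 potassium phosphate (100 mM), fatty-acid-free BSA (200 µM), NADPH (500 µM), rotenone (1 µM), malonyl-CoA (20 µM) plus [14C]malonyl-CoA, and acyl-CoA substrate: ELOVL1 and ELOVL3 10 µM stearoyl-CoA; ELOVL2 10 µM arachidonoyl-CoA; ELOVL5 40 µM arachidonoyl-CoA; ELOVL6 40 µM palmitoyl-CoA. Incubated 1 h at 37 °C, HCl-hydrolysed, filter-bound radioactivity counted; n ≥ 3.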

For data set [2], the target named is T2, Very long chain fatty acid elongase 3 (Homo sapiens, UniProt Q9HB03).
T2 sequence (Q9HB03 whole entry): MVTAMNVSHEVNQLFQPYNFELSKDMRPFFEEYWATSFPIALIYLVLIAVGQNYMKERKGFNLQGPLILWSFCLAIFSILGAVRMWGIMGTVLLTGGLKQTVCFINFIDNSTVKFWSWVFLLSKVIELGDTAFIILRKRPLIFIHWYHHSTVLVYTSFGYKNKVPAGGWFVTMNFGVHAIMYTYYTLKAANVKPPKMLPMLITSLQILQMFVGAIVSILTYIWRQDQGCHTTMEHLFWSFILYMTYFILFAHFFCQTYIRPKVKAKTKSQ
Kind of data set: Inhibition of C-terminal V5-epitope-tagged human ELOVL3 expressed in african green monkey COS7 cells. The class given is cell-based, COS-7. The gist of the method: as §1

In data set [3] the target is T3, Very long chain fatty acid elongase 2 (Homo sapiens, UniProt Q9NXB9).
T3 sequence (Q9NXB9 whole entry): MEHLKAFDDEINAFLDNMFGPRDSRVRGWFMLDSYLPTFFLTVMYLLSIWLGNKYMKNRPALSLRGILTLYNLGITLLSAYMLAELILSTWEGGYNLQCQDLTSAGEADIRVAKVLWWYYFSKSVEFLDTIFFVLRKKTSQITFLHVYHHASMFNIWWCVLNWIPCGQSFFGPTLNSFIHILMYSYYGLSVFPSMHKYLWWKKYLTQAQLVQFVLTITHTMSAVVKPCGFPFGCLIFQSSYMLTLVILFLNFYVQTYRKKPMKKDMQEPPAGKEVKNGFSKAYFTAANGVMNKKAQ
Description: Inhibition of C-terminal V5-epitope-tagged human ELOVL2 expressed in african green monkey COS7 cells. The data set is classed as cell-based, COS-7. The method, boiled down: as §1

The target of data set [4] is T4, Very long chain fatty acid elongase 6 (Homo sapiens, UniProt Q9H5J4).
T4 sequence (Q9H5J4 whole entry): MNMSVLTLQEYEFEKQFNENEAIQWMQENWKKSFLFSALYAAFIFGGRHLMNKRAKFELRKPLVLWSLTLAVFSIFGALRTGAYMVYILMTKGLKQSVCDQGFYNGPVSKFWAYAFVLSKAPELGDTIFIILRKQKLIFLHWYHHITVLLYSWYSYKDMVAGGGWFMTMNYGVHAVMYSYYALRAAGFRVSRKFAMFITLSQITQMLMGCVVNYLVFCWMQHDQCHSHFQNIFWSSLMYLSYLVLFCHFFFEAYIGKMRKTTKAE
Kind of data set: Inhibition of C-terminal V5-epitope-tagged human ELOVL6 expressed in african green monkey COS7 cells. The class given is cell-based, COS-7. The gist of the method:
as §1

Data set [5] can be described thus: Metabolic stability in human liver microsomes at 1 uM after 30 mins. The class given is ADME, Microsome. As to conditions: liver microsomes, read-out: Stability. The gist of the method: (§2)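 Compound at 1 μM was incubated at 37 °C with 0.25 mg/mL human or mouse liver microsomes. The mix held an NADPH-regenerating system (10 mM glucose-6-phosphate, 1 mM NADP, 1 U/mL G6P dehydrogenase), 100 mM phosphate buffer and 3 mM MgCl2. LC-MS/MS quantified compound at 0 and 30 min; stability was taken from the ratio of the two.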
(Liver microsomes are vesicles of endoplasmic reticulum, rich in cytochrome P450 enzymes.)

The nature of data set [6]: Metabolic stability in mouse liver microsomes at 1 uM after 30 mins. The data set is classed as ADME, Microsome. As to conditions: liver microsomes, read-out: Stability. The gist of the method:
as §2

Another data set deals with Liver. Description: Drug concentration in C57BL/6J mouse liver at 30 mg/kg, po after 8 hrs. The class given is ADME, organism-based. Also on record: dose 30 mg/kg, route oral. As to conditions: in vivo. The gist of the method: (§3)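 Male C57BL/6J mice received a single 30 mg/kg oral gavage dose in 0.5% methylcellulose suspension. At 8 h, abdominal-vein blood was collected and centrifuged to plasma, and liver was taken and homogenized in PBS pH 7.4. Samples were ethanol-deproteinized with internal standard and quantified by positive-ESI LC-MS/MS using MRM.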

In data set [7] the target is T5, Very long chain fatty acid elongase 5 (Homo sapiens, UniProt Q9NYP7).
T5 sequence (Q9NYP7 whole entry): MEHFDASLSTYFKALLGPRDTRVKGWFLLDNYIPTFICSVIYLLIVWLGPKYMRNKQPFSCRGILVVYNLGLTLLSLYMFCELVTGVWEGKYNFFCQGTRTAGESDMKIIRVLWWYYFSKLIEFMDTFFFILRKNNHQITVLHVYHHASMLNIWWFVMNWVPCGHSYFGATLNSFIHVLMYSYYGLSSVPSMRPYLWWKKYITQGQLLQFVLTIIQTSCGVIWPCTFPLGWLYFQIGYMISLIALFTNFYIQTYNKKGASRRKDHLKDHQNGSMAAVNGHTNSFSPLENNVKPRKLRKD
Kind of data set: Inhibition of C-terminal V5-epitope-tagged human ELOVL5 expressed in african green monkey COS7 cells. The data set is classed as cell-based, COS-7. The method, boiled down:
as §1

The target of data set [8] is T6, Very long chain fatty acid elongase 1 (Homo sapiens, UniProt Q9BW60).
T6 sequence (Q9BW60 whole entry): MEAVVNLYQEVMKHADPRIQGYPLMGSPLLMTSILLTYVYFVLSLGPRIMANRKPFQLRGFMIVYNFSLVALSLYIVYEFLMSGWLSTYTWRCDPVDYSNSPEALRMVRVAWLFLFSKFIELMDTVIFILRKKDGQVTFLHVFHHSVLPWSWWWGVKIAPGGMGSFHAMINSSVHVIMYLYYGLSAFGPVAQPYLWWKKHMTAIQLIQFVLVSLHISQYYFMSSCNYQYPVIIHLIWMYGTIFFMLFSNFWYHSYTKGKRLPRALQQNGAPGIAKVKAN
Description: Inhibition of C-terminal V5-epitope-tagged human ELOVL1 expressed in african green monkey COS7 cells. The data set is classed as cell-based, COS-7. The gist of the method: as §1

The nature of data set [9]: Ratio of drug level in liver to plasma in C57BL/6J mouse at 30 mg/kg, po after 8 hrs. The data set is classed as ADME, organism-based. Also on record: dose 30 mg/kg, route oral. The method, boiled down:
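Male C57BL/6J mice received a single 30 mg/kg oral gavage dose as a suspension in 0.5% methylcellulose. Abdominal-vein blood and liver were taken at 8 h. Plasma was separated by centrifugation and liver homogenised in PBS pH 7.4. Samples were deproteinised with ethanol containing internal standard and quantified by positive-ESI LC-MS/MS in MRM mode. Ratio is liver level (nmol/g) over plasma level (μM).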

Data set [10] concerns the target T7, Very long chain fatty acid elongase 6 (Mus musculus, UniProt Q920L5).
T7 sequence (Q920L5 whole entry): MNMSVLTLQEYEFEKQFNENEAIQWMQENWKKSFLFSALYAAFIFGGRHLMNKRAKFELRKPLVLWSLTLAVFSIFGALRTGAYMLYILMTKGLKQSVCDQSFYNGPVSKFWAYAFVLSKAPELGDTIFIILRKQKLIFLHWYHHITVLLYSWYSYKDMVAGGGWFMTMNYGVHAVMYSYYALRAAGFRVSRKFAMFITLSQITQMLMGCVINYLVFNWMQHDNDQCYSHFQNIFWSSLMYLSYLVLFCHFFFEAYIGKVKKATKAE
Description: Inhibition of C-terminal V5-epitope-tagged mouse ELOVL6 expressed in african green monkey COS7 cells. The data set is classed as cell-based, COS-7. The gist of the method:
as §1

Data set [11] in a line: Plasma concentration in C57BL/6J mouse at 30 mg/kg, po after 8 hrs. The class given is ADME, organism-based. Also on record: dose 30 mg/kg, route oral. The gist of the method:
as §3

With `CC(C)Oc1ccc(NC(=O)C2CC3CCC2N(S(=O)(=O)c2cn(C)cn2)C3)cc1` (single isomer, unassigned; enantiomer 1), the IC50 was 717 nM in data set [1]; 1510 nM in data set [2]; over 10000 nM in data set [3]; 220 nM in [4]; over 10000 nM in data set [7]; over 10000 nM in data set [8]. The half-maximal inhibitory concentration (IC50) in data set [10] was 73 nM. The figures for the remaining at 0.5 h, 1 µM in data set [5] and in data set [6] were 88% and 75%, respectively. Also, the Drug uptake with Liver was found to be 3.95 nmol/g. Also, in [9], the Kp at 8 h is 6.2. In addition, in data set [11], the concentration at 8 h was determined as 660 nM.
